Assay results reported in the EternaBench riboswitch data.

System: MS2 coat protein
Experiment: apparent Kd, MS2 coat protein; higher = weaker binding; RNA-MaP array; FMN 200 µM where present
Method in brief: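 Designs on Illumina sequencing-chip clusters, transcribed by stalled E. coli RNA polymerase, were exposed to SNAP-549-labelled MS2 coat protein in doubling steps from 0.7 or 1.5 nM up to 3 µM, without and then with constant ligand. The buffer held 100 mM Tris-HCl pH 7.5, 80 mM KCl, 4 mM MgCl2, BSA, DTT, yeast tRNA and Tween-20. Apparent Kd values are medians of filtered per-cluster binding-curve fits to green signal normalised to red-channel RNA signal and control-cluster median Fmax.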

[1] = designed as: OFF switch for flavin mononucleotide, no ligand
[2] = ligand present: flavin mononucleotide, designed as: OFF switch for flavin mononucleotide
[3] = designed as: ON switch for flavin mononucleotide, no ligand
[4] = ligand present: flavin mononucleotide, designed as: ON switch for flavin mononucleotide

| Sequence | apparent Kd [1] [nM] | apparent Kd [2] [nM] | apparent Kd [3] [nM] | apparent Kd [4] [nM] |
| --- | --- | --- | --- | --- |
| GGGUAGUGAGGAUAUCGUUGUUAGGAGGAGAAGGUAGGAGGCGAGAAGGCACAUGAGGAUCACCCAUGUAUGAG | 31 | 28.1 |  |  |
| GGUACCAUCACAGGAUAUGCUUUUCUUUGGGAAGCAGAAGGGUGUAACAUGAGGAUCACCCAUGUGGUGCCAGGGCGUUAGCCC |  |  | 188 | 16.8 |
| CCAGCGUAUGUGAGGAUAUGCUGGUCCUUGGAUCAGCAGAAGGCACAUGAGGAUCACCCAUGUGGUGUCGUUGG | 303 | 37 |  |  |
| UCGUCGUCAGGAUAUUUUGUAUUGCAGAUUUCGCAGUUGCCAAAGAAGGGACAUGAGGAUCACCCAUGUAGUCU | 32.6 | 42.2 |  |  |
| CCCACGAGCGUAGGAUAUACAUGAGGAUCACCCAUGUAGGCACAAUGUCCCAGCUAGUGACCAGUGUAGAAGGACGUGUCUGGG | 50.8 | 107 |  |  |
| UGAUCUUACAUGAGGAUCACCCAUGUAGGCCAGUAACUAACCAGAAGGCACGUAGAGUACAACAGUGAGGAUAUGGAUGACAUA |  |  | 9.29 | 5.95 |
| ACGAAACAUGAGGAUCACCCAUGUGCUUAAAGUGUAGGAUAUGGGAUAGCCUAGGUAGUCUCAGAAGGGCACCAAU |  |  | 45.1 | 22.5 |
| UUACAUACAAAGGUACAUGAGGAUCACCCAUGUUUGUUGGGAAGAAGGGUAACAGUACUACACAUACAGGAUAUUUCACAAAUA |  |  | 86.8 | 56.4 |
| GCUCGAUGAGCUGACUACAUGAGGAUCACCCAUGUAGAUGGGCAGGAUAUUUACGUGCUUUAUGUAGAGAAGGGCCCAUCGAGC |  |  | 324 | 114 |
| UUGCGGUAGGAGAAGGACAGAGGCUUAAUUACAUACAUGAGGAUCACCCAUGUAGGAUAUCCUACCUAACGCGGACUCCUCCAG | 7.65 | 7.83 |  |  |
| GUACUGAAGCCUUGCUUUAGUCGUACAUGAGGAUCACCCAUGUAGGAUAUGGUAGGCUUUGCUUACUAGAAGGAUAGAGUGAUC | 56.1 | 34 |  |  |
| ACCUCACAUGAGGAUCACCCAUGUCAGGAUAUCUUUUAAAACAGCAAUCCUGUCGCUGAGAGAAGGGACAUUAA | 27.6 | 35.6 |  |  |
| GGUGUGUUAGGAUAUCGCGGCGGCGGCGUUUGUUGUUGUUGUGAGAAGGAACAUGAGGAUCACCCAUGUGCGCC | 27.3 | 75.5 |  |  |
| GCGGCUAAUGCAGGAUAUCGGCGCGUGUAGCGCCGAGAAGGGCACAUGAGGAUCACCCAUGUGAUCAAUCAAUGUUAAUGCCGC | 8.68 | 45.6 |  |  |
| CGCGAAAACAUAGGAUAUUGUUACAUGAGGAUCACCCAUGUCAACCAUGUAGCUCGAAUUGUUGACAAGAAGGAUGAGGUCGCG |  |  | 48.3 | 103 |
| ACGUAUCAUGUAGGAUAUGGCCCAGGAACUUGGUCAGAAGGACAUGAGGAUCACCCAUGUAGAGUAUGUUAGGAUGACGUAUGC | 92.9 | 173 |  |  |
| AAGUUUAACGAAGGAUAUGGUUACAUGAGGAUCACCCAUGUAUUUUUUGUGAUCUUGUUUAAGUUCCAGAAGGUCGUAUACAUA | 95.4 | 305 |  |  |
| CACUGCAAUGUAGGAUAUCGACUGGAUAACAGUCGAGAAGGACAUGAGGAUCACCCAUGUCAUCCUAAUAAUAAAUAAGCAGUG | 15.3 | 19.1 |  |  |
| AGCUAGUCAGGAUAUGCGUGAAGAAUAAAACAAAUAACAACGCAGAAGGGACAUGAGGAUCACCCAUGUUAGCA | 30.7 | 19.5 |  |  |

| Sequence | apparent Kd [1] [nM] | apparent Kd [2] [nM] | apparent Kd [3] [nM] | apparent Kd [4] [nM] |
| --- | --- | --- | --- | --- |
| UUUGAAUAAGUGAGGAUAUACUGUUAGUAAUGAUUGUAGAAGGUACAUGAGGAUCACCCAUGUUUAUUAUUUAU | 21.8 | 18.3 |  |  |
| AAGGAGUAAGGAUAUGCUGCUCGUCACUUGCGUGAUGAGUAGCAGAAGGUACAUGAGGAUCACCCAUGUAAAGA | 27.4 | 20.1 |  |  |
| UACAUGAGGAUCACCCAUGUUUUGUCGUGUAUGGUAUUUAUCUAGGAUAUCAAUUUGUUAAUUUAUGAGAAGGAGAAUAUUAAU | 35.3 | 38.3 |  |  |
| CGUACUCAAAGAGUACCAAUACGAACAUGAGGAUCACCCAUGUAGGAUAUGCUACUCAAAGAGUAGCAGAAGGACAUGUGCCUA | 19.3 | 73.2 |  |  |
| CACAAUCUAUCUGAGGAUAUCAUGAAAAAAACAUGAGGAUCACCCAUGUGCAGGAAAACUGCAUAUGAGAAGGCAGAUAGAUUGG |  |  | 658 | 28.3 |
| GUGGUCAGACAUGAGGAUCACCCAUGUGGAAUAAAUAAGGAAAAGGAUAUUCAAUAUAGGAUAUAGAAGAAGGUUUGGUUGGUG |  |  | 74.4 | 83.4 |
| GCGUAAAAUGUAGGAUAUGACACAGGAAACUGGUCAGAAGGACAUGAGGAUCACCCAUGUAAAAUGUUCAAGAAUAACUCAUGC |  | 172 |  |  |
| CAGCGAAAGCUGAAUCUGUAGAGAGAGGAUAUACGUCAUAAGGUGCAAACAUGAGGAUCACCCAUGUAGAAGGCUCUCUACAGU | 55.8 | 460 |  |  |
| UUUUAACAUGAGGAUCACCCAUGUGAGGAUAUCGAAAUUUAUAUUAAUAUUAUUUUUACGAGAAGGCACAUUUU | 90.3 | 95.4 |  |  |
| UCAUUAUAGAUCCAUUUUAACUACAUGAGGAUCACCCAUGUGCAGGAUAUCGAUUGUUUUACUUUCGAGAAGGGCAAAUACAGA | 78 | 202 |  |  |
| ACCAUUUACUAAUCUUCUAUACAUGAGGAUCACCCAUGUUUUGAGGAUAUCAGCGUGAAACACGCUGAGAAGGCAAAACAUUCG | 72 | 393 |  |  |
| UGUUUUCAUGUAGGAUAUGCUUGUCGUAGAUACGCAGAAGGACAUGAGGAUCACCCAUGUUAAAGCGUCAGAGUAUAGAUUCUU | 17.9 | 45.6 |  |  |
| CCGAAACCUCAGAAGGACCACAUGAGGAUCACCCAUGUCAAGCAAAACGGUAGGAUAUGAGGGAAAAGUCGGUGUACCCGACAG |  |  | 8.93 | 5.76 |
| AGGAAACAUGAGGAUCACCCAUGUAAAUAUGGGCGAGGAUAUCGAAAGAAAAGAAAGAAACGAGAAGGCGCAAAAG |  |  | 324 | 77.7 |
| UAUGGUUAAGUCAGGAUAUACGUGCAGUUAUCUGAGUAGAAGGGACAUGAGGAUCACCCAUGUAUGGUAGUGUU | 75.3 | 86.4 |  |  |
| UUAUACGUUGAGGAUAUGCGACUGUUUUAAGUUGUAGAAGGCGAUACAUGAGGAUCACCCAUGUUUAUGGGCAU | 240 | 327 |  |  |
| CUCCUCCCGAAGGAUAUCCACGCCAACUUCGUAGGAGAAGGUCGGACAUGAGGAUCACCCAUGUGGCCAUGGUU | 18.5 | 40.3 |  |  |
| GGUACCAUUACAGGAUAUGCUUUCCUUUGGAAAGCAGAAGGGUGUAACAUGAGGAUCACCCAUGUGGUGCCAGGGCGUGAGCCC |  |  | 659 | 182 |
| UUCAAAUUCGUAGGAUAUGUAUAUAUUUUCUACAUGAGGAUCACCCAUGUUACCAUUUUUUAUUGACAGAAGGACGUAAUCUAA |  |  | 34.6 | 13.8 |

| Sequence | apparent Kd [1] [nM] | apparent Kd [2] [nM] | apparent Kd [3] [nM] | apparent Kd [4] [nM] |
| --- | --- | --- | --- | --- |
| GUGGAUAGACGCCCACGUGAGACAUGAGGAUCACCCAUGUACAGAAGGUGGAGCGUUAAUGGUGCCAAGGAUAUGUACAUAAGG |  | 5.11 |  |  |
| AUGUUGUCAGGAUAUCUUACAUAACAAUCGUUGUUACCAUUGGAGAAGGGACAUGAGGAUCACCCAUGUUAGCC | 20.8 | 23 |  |  |
| CUUGUUUAUGUGAGGAUAUACUGUUAGUAAUGUUUGUAGAAGGUACAUGAGGAUCACCCAUGUUUAUUUCCUUU | 14.2 | 13.1 |  |  |
| CCGCCCUGAGGAUAUCCACCCUCAUACAUGAGGAUCACCCAUGUUCACCCUUGGGUUCCCGGAGAAGGCAGCCUUC | 566 | 548 |  |  |
| UGUUGUAUUACAGGAUAUCUAUUAGUUUUAGUUAGAGAAGGGUAUUCACAUGAGGAUCACCCAUGUAUAUACGAGGAAGUUGUG |  |  | 44.1 | 49.1 |
| AAGAUGCCUCCUGCUGGUGGGAGACAUGAGGAUCACCCAUGUCAGGAUAUCGGUUAAAGAGGACACGAGAAGGGACAGGAGUAC | 8.19 | 9.23 |  |  |
| CUCGUUAUGUUAGGAUAUGAUGCAUCCCGAUAAUCAGAAGGAACAUGAGGAUCACCCAUGUGACAUUUGGUGAAAACAAGCCAA | 6.35 | 7.87 |  |  |
| CUUUUGUGAGGAUAUCAGUAGUUAAUAAAUAAAAUUACUACUGAGAAGGCACAUGAGGAUCACCCAUGUUCCUC | 37.1 | 211 |  |  |
| AAGAGUGCAGGAUAUACUUGUUAGGACGGUUGGAUGAUUUGACAUGAGGAUCACCCAUGUAGAAGGGCAGAGAG | 155 | 129 |  |  |
| UUAAAUCGAAACAUGAGGAUCACCCAUGUGUUGUGGUUAAUAUAGGAUAUGUGUAUACUUUUAUGACAGAAGGAUGAUGAUACU |  |  | 16.2 | 13.2 |
| UUUGUUGUUGUGAGGAUAUCGUAGUUAUUUUGAAACGAGAAGGCACAUGAGGAUCACCCAUGUUUGUUGAUGGU | 30.7 | 127 |  |  |
| CCCAGUUAGGAAGGAUAUUGUACAUGAGGAUCACCCAUGUAAUAAAUGAGGAUCACGGAUGUAUACAAGAAGGUCCGGAUAGGC | 70.4 | 140 |  |  |
| GCUGCAUGUGAGAAGGCGAUCAUGAAACAUGAUCGAGGAUAUCAUGUAAACAUGAGGAUCACCCAUGUAUGGGUAUUAAGCAGC |  |  |  | 59.3 |
| GUGUAGUCAGGAUAUACAUAGGAAGAGAAUAUAAUAUAAGUACAUGAGGAUCACCCAUGUAGAAGGGACAGUGU | 35.3 | 39.9 |  |  |
| UGAUAGGACAGAGGAUAUACAGAUAGGAUCUACUAUCAAACAGUCCUUACAUGAGGAUCACCCAUGUAGAAGGCUGUCCUAUCU | 19.8 | 85.8 |  |  |
| UUAAUGUGAGGAUAUCAGGUGUGCUAGAGUACUGGUACAUCUGAGAAGGCACAUGAGGAUCACCCAUGUUCUUC | 36.9 | 110 |  |  |
| UUUACGUGAGGAUAUGCGAAUAGUACGUAAGUCAUACAGACGCAGAAGGCACAUGAGGAUCACCCAUGUGAACC | 22.7 | 80.4 |  |  |
| AGCAUGUGAGGAUAUGCGGACUCCGGUAAAUCUGAAGUCCAGUAGAAGGCACAUGAGGAUCACCCAUGUGAGAU | 43 | 110 |  |  |
